Experimental findings from ChEMBL document CHEMBL1121732, “Synthesis and pharmacological activity of thiohexital enantiomers” (J Med Chem, 1981) are described below.

Values joined by “and” are separate entries in the source; they are usually repeats but may differ in a detail not shown here. Identical values can stand only once.

Broadly, the LD50 is the dose expected to kill half of the subjects tested. Read a low LD50 as a more toxic substance.

In data set [1] the test system is Mus musculus. Kind of data set: Evaluation for the onset of action of intraperitoneal administration of dose. The format is functional.
The test system of data set [2] is Mus musculus. Kind of data set: Evaluation for duration of recovery tremors after administration of dose. Format: functional. The essentials:
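Groups of 40 male CF-1 mice, each given its compound's AD50 dose ip. Recovery tremors recorded for incidence, duration in minutes and graded severity.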

The nature of data set [3]: Ratio of LD50 to AD50 after intraperitoneal administration. The format is ADME. The settings on record: ip; read-out: Therapeutic index. A digest of the protocol: (§1)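 Therapeutic index, LD50/AD50. Both values from Litchfield-Wilcoxon curves in male CF-1 mice, 10 per dose, ≥4 doses. […] Dosing ip or iv (caudal vein), 20 mL/kg saline vehicle after 0.1 M NaOH.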
Data set [4] is described as follows: Potency ratio of compound to that of racemate was measured after intraperitoneal administration. The format is functional. The essentials:
(§2)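 Potency relative to the racemate, the standard, from Litchfield-Wilcoxon dose-response curves (≥4 doses, 10 male CF-1 mice each) for loss of righting reflex. Dosing ip or iv (caudal vein) at 20 mL/kg in saline after dissolving in 0.1 M NaOH.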

For data set [5], the system named is Mus musculus. Kind of data set: The median anesthetic dose evaluated after intravenous administration in barbiturates. Format: functional. A digest of the protocol: (§3)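 Male CF-1 mice (29.5 ± 2.5 g). Drug dissolved in 0.1 M aqueous NaOH (monosodium salt), diluted with saline, dosed at 20 mL/kg ip or iv via caudal vein; weights as free acid. Anesthesia = loss of righting reflex (no recovery from back within 1 min). AD50 with 95% confidence limits by Litchfield-Wilcoxon; ≥4 doses giving 10-90% response, 10 mice per dose.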

Data set [6] is described as follows: Potency ratio of compound to that of racemate was measured after intravenous administration; More potent. Format: functional. The essentials:
as §2

The nature of data set [7]: Potency ratio of compound was measured after intraperitoneal administration; More potent. The format is functional. The essentials: as §2
Data set [8] deals with Mus musculus. Kind of data set: (§4) The median anesthetic dose evaluated after intraperitoneal administration in barbiturates. Format: functional. The essentials: as §3
Data set [9] relates to Mus musculus. Kind of data set: Evaluation for the duration of action of intraperitoneal administration of dose. The format is functional.
A short description of data set [10]: The median lethal dose evaluated after intraperitoneal administration in barbiturates. The conditions noted are these: ip. The format is ADME. The essentials: (§5)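 Male CF-1 mice (29.5 ± 2.5 g). Drug dissolved in 0.1 M aqueous NaOH, diluted with saline, 20 mL/kg ip or iv (caudal vein); doses as free acid. Lethality scored over 24 h. LD50 with 95% confidence limits by Litchfield-Wilcoxon from ≥4 doses giving 10-90% response, 10 mice per dose.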

Data set [11] is described as follows: (§6) Evaluation after intravenous injection at faster rate (0.5 s). Format: ADME, organism-based. The settings on record: mouse, in vivo.
The nature of data set [12]: Ratio of LD50 to AD50 after intravenous administration. Format: ADME. The essentials:
as §1

Data set [13] has as its system Mus musculus. Described as §6. Format: functional. A digest of the protocol:
as §3

Data set [14] in a line: Potency ratio of slower rate (AD50) to that of faster rate (AD50). The format is functional. The essentials:
(§7)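 Racemate given iv via caudal vein at 20 mL/kg, either fast (about 0.5 s) or slower (about 3.0 s) injection. […] Slow-rate value compared with fast-rate value.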

Data set [15] in a line: Potency ratio of slower rate (LD50) to that of faster rate (LD50). The format is functional. The essentials:
as §7

The nature of data set [16]: The median lethal dose evaluated after intravenous administration in barbiturates. Format: ADME. A digest of the protocol: as §5
Data set [17] can be described thus: Potency ratio of compound was measured after intravenous administration. The format is functional. The essentials:
as §2

A short description of data set [18]: as §4. Format: functional. The settings on record: ip. A digest of the protocol: as §3

In the data set with Mus musculus [1], `C=CCC1([C@@H](C)C#CCC)C(=O)NC(=S)NC1=O` yielded an Onset of action of 3.49 min. Also, the Duration with Mus musculus [2] is 5.4 min; in the data set with Mus musculus [9], 12.15 min. In addition, in [3], the selectivity ratio was 3.2. Further, the Potency ratio in data set [4] came to 1.06; in data set [6], 1.61; in data set [7] it was 1.37. For the same molecule, the AD50 worked out at 12.3 mg/kg in the data set with Mus musculus [5] and 18.8 mg/kg in the data set on Mus musculus [8]. In data set [10], this molecule had a 50% lethal dose (LD50) of 59.8 mg/kg.
`C=CCC1(C(C)C#CCC)C(=O)NC(=S)NC1=O` (racemic) [RAC THIOHEXITAL]: the Onset of action with Mus musculus [1] is given as 3.69 min. Moreover, the Duration was determined as 5.8 min in the data set on Mus musculus [2] and 12.36 min with Mus musculus [9]. The selectivity ratio in data set [3] was 2.5; in [12] (read-out: Therapeutic index), 2.7. In addition, the AD50 in the data set with Mus musculus [5] is 19.8 mg/kg; with Mus musculus [13], 9.2 mg/kg; with Mus musculus [8] it was 25.8 mg/kg. The results for the LD50 in data set [11] and in data set [16] were 31.5 mg/kg and 53.5 mg/kg, respectively. For the same molecule, the Therapeutic index in data set [12] was 3.4. For the same molecule, the Potency ratio came to 2.15 in data set [14] and 1.7 in [15].
On to `C=CCC1([C@H](C)C#CCC)C(=O)NC(=S)NC1=O`, for which, in the data set with Mus musculus [2], the Duration was found to be 6.2 min. The selectivity ratio in [3] amounted to 2.4. For the same molecule, the Potency ratio is 1.06 and 1.04 in data set [4]; 1.22 in data set [17]. Also, the figures for the AD50 in the data set on Mus musculus [5] and in the data set with Mus musculus [8] were 24.1 mg/kg and 27.3 mg/kg, respectively. The LD50 in data set [18] was 66.1 mg/kg.
